Data from ChEMBL document CHEMBL3351885, “Putative kappa opioid heteromers as targets for developing analgesics free of adverse effects” (J Med Chem, 2014).
Calls of active or inactive are those of the source.

What was measured:
[1] = target: T1, Opioid receptors; mu & kappa (Homo sapiens) (UniProt P41145+P35372); test: Agonist activity at human mu-kappa opioid receptor expressed in HEK293 cells assessed as induction of intracellular calcium release by FLIPR assay; assay type: functional, cell-based
Method in brief: (§1)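 HEK293 cells stably carrying chimeric Δ6-Gαqi-myr, transiently transfected with one or two opioid receptor cDNAs (200 ng/20000 cells, Lipofectamine 2000). Cells were reseeded at 24 h and assayed 48 h post-transfection with a FLIPR Ca2+ kit. Fluorescence was read for 90 s after ligand addition to build concentration-response curves; mean ± SEM, n = 3−5.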

Mus musculus [2] = test: Antinociceptive effect in intrathecally dosed ICR-CD1 mouse assessed as peak time for antinociceptive effect by tail flick test; assay type: functional
Method in brief: (§2)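 Peak time in the mouse tail-flick test was set by measuring antinociception at 5, 10, 20, 30 and 60 min after dosing; latency cutoff 10 s; response expressed as %MPE.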

Mus musculus [3] = test: Antinociceptive effect in intrathecally dosed ICR-CD1 mouse by tail flick test; assay type: functional
Method in brief: (§3)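 Male ICR-CD1 mice, 17−25 g. Tail-flick latency was taken before dosing and at the compound's peak time, with a 10 s cutoff. Response was expressed as %MPE = (test − control)/(10 − control) × 100. Three groups of 8−10 mice per dose-response curve, each mouse used once. ED50 with 95% CI came from nonlinear regression.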

[4] = target: T2, Opioid receptors; delta & kappa (Homo sapiens) (UniProt P41145+P41143); test: Agonist activity at human delta-kappa opioid receptor expressed in HEK293 cells assessed as induction of intracellular calcium release by FLIPR assay; assay type: functional, cell-based; method in brief: as §1
Mus musculus [5] = test: Antinociceptive effect in intracerebroventricularly dosed ICR-CD1 mouse by tail flick test; assay type: functional; method in brief: as §3
[6] = target: Mu-type opioid receptor (Homo sapiens) (UniProt P35372); test: Agonist activity at human mu opioid receptor expressed in HEK293 cells assessed as induction of intracellular calcium release by FLIPR assay; assay type: functional, cell-based; method in brief: as §1
Mus musculus [7] = test: Antinociceptive effect in intrathecally dosed ICR-CD1 mouse assessed as drug tolerance development measured after 25 hrs by tail flick test; assay type: functional, organism-based
Method in brief: (§4)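 Acute tolerance: the highest (ED80−90) dose of the day-1 dose-response curve was given again 24 h later to the same mice in the tail-flick test. No significant difference between days was scored as no tolerance.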

Mus musculus [8] = test: Potency ratio, ratio,of ED50 for antinociceptive effect in intracerebroventricularly dosed ICR-CD1 mouse to ED50 for intrathecally dosed ICR-CD1 mouse by tail flick test; assay type: functional
Mus musculus [9] = test: Antinociceptive effect in intracerebroventricularly dosed ICR-CD1 mouse assessed as drug tolerance development measured after 25 hrs by tail flick test; assay type: functional, organism-based; method in brief: as §4
[10] = target: Delta-type opioid receptor (Homo sapiens) (UniProt P41143); test: Agonist activity at human delta opioid receptor expressed in HEK293 cells assessed as induction of intracellular calcium release by FLIPR assay; assay type: functional, cell-based; method in brief: as §1
[11] = target: Opioid receptors; mu & delta (Homo sapiens) (UniProt P41143+P35372); test: Agonist activity at human mu-delta opioid receptor expressed in HEK293 cells assessed as induction of intracellular calcium release by FLIPR assay; assay type: functional, cell-based; method in brief: as §1
Mus musculus [12] = test: Antinociceptive effect in intracerebroventricularly dosed ICR-CD1 mouse assessed as peak time for antinociceptive effect by tail flick test; assay type: functional; method in brief: as §2
[13] = target: Kappa-type opioid receptor (Homo sapiens) (UniProt P41145); test: Agonist activity at human kappa opioid receptor expressed in HEK293 cells assessed as induction of intracellular calcium release by FLIPR assay; assay type: functional, cell-based; method in brief: as §1
Mus musculus [14] = test: Antinociceptive effect in sc dosed ICR-CD1 mouse by tail flick test; assay type: functional; method in brief: as §3
Mus musculus [15] = test: Antinociceptive effect in orally dosed ICR-CD1 mouse by tail flick test; assay type: functional; conditions: po; method in brief: as §3
[16] = target: T2, Opioid receptors; delta & kappa (Homo sapiens); test: Agonist activity at human kappa-delta opioid receptor expressed in HEK293 cells assessed as induction of beta-arrestin 2 recruitment incubated for 60 mins by fluorescent microscopy; assay type: cell-based
Method in brief: (§5)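 HEK293 cells were transiently transfected with single or paired opioid receptors, replated on chamber slides after 24 h and left overnight. Ligands in serum-free medium were applied for 60 min at 37 °C. Cells were fixed in 4% paraformaldehyde, then stained with goat anti-β-arrestin2 (1 μg/mL, 4 °C overnight), fluorescent anti-goat secondary (30 min, RT) and DAPI. A brighter membrane on fluorescence microscopy scored as recruitment.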

[17] = target: Delta-type opioid receptor (Homo sapiens) (UniProt P41143); test: Agonist activity at human delta opioid receptor expressed in HEK293 cells assessed as induction of beta-arrestin 2 recruitment incubated for 60 mins by fluorescent microscopy; assay type: cell-based; method in brief: as §5
[18] = target: T1, Opioid receptors; mu & kappa (Homo sapiens); test: Agonist activity at human mu-kappa opioid receptor expressed in HEK293 cells assessed as induction of beta-arrestin 2 recruitment incubated for 60 mins by fluorescent microscopy; assay type: cell-based; method in brief: as §5
Mus musculus [19] = test: Antinociceptive effect in ICR-CD1 mouse dosed intrathecally twice on day 1 and day 2 followed by injection with same dose on day 3 by tail flick test; assay type: functional
[20] = target: Mu-type opioid receptor (Homo sapiens) (UniProt P35372); test: Agonist activity at human mu opioid receptor expressed in HEK293 cells assessed as induction of beta-arrestin 2 recruitment incubated for 60 mins by fluorescent microscopy; assay type: cell-based; method in brief: as §5
Mus musculus [21] = test: Antinociceptive effect in intrathecally dosed ICR-CD1 mouse co-treated with mu opioid receptor antagonist beta-FNA by tail flick test; assay type: functional, organism-based
Mus musculus [22] = test: Antinociceptive effect in sc dosed ICR-CD1 mouse by tail flick test relative to morphine; assay type: functional
Mus musculus [23] = test: Rewarding effect in ICR-CD1 mouse at 0.3 to 10 mg/kg, sc in presence of naloxone by conditioned place preference assay; assay type: functional, organism-based
[24] = target: Kappa-type opioid receptor (Homo sapiens) (UniProt P41145); test: Agonist activity at human kappa opioid receptor expressed in HEK293 cells assessed as induction of beta-arrestin 2 recruitment incubated for 60 mins by fluorescent microscopy; assay type: cell-based; method in brief: as §5
Mus musculus [25] = test: Antinociceptive effect in intrathecally dosed ICR-CD1 mouse co-treated with kappa opioid receptor antagonist norB-NI by tail flick test; assay type: functional, organism-based
Mus musculus [26] = test: Physical dependence in ICR-CD1 mouse assessed as induction of jumps over 10 mins period at 2.5 to 10 mg/kg, sc dosed three times daily for 4 days and 10 mg/kg, sc on day 5 followed 3 hrs later by single 10 mg/kg, sc naloxone; assay type: organism-based; conditions: in vivo
Method in brief: (§6)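 Mice received sc drug three times daily for 4 days (2.5−10 mg/kg), then 10 mg/kg on day 5, with sc naloxone 3 h later. Jumps were counted over 10 min. A morphine group served as control.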

Mus musculus [27] = test: Antinociceptive effect in intrathecally dosed ICR-CD1 mouse co-treated with delta opioid receptor antagonist NTB by tail flick test; assay type: functional, organism-based
Mus musculus [28] = test: Physical dependence in ICR-CD1 mouse assessed as induction of jumps over 10 mins period at 2.5 to 10 mg/kg, sc dosed three times daily for 4 days and 10 mg/kg, sc on day 5 followed 3 hrs later by single 50 mg/kg, sc naloxone; assay type: organism-based; conditions: in vivo; method in brief: as §6
Mus musculus [29] = test: Ratio of antinociceptive effect in intrathecally dosed ICR-CD1 mouse in presence of 500 nmol naloxone to antinociceptive effect in intrathecally dosed ICR-CD1 mouse in absence of 500 nmol naloxone; assay type: functional
Mus musculus [30] = test: Induction of aversion in ICR-CD1 mouse at 0.3 to 10 mg/kg, sc by conditioned place preference assay; assay type: organism-based; design: dose 0.3-10 mg/kg, route subcutaneous; conditions: in vivo
Method in brief: (§7)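 Two-chamber place conditioning with rod versus mesh floors. Bias was taken in a 20 min free-exploration pretest, and groups were counterbalanced. Drug or vehicle (saline with 1% DMSO) was paired with one chamber and saline with the other, injected sc 20 min before 30 min confinement. Four drug and four saline sessions alternated daily. Tests of 20 min came after the 4th and 8th sessions. Score = change in CS+ time from pretest; Bonferroni t test against vehicle.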

Mus musculus [31] = test: Rewarding effect in ICR-CD1 mouse at 0.3 to 10 mg/kg, sc by conditioned place preference assay; assay type: functional, organism-based; method in brief: as §7
Mus musculus [32] = test: Induction of aversion in ICR-CD1 mouse at 0.1 to 1 mg/kg, sc by conditioned place preference assay; assay type: organism-based; design: dose 0.1-1 mg/kg, route subcutaneous; conditions: in vivo; method in brief: as §7

Kappa-type opioid receptor (Homo sapiens), sequence (P41145 whole entry): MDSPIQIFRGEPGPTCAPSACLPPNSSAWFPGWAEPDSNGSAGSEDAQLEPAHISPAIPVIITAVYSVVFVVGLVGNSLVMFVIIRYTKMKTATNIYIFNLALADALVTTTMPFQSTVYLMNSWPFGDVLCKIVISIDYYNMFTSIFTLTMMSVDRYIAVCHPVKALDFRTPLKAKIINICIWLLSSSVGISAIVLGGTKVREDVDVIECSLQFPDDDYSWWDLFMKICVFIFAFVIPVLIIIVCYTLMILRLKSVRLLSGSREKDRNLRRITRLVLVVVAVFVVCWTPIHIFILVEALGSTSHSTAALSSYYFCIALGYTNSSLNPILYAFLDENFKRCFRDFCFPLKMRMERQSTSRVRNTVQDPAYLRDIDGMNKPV
Opioid receptors; mu & delta (Homo sapiens), sequence (P35372 whole entry, looked up): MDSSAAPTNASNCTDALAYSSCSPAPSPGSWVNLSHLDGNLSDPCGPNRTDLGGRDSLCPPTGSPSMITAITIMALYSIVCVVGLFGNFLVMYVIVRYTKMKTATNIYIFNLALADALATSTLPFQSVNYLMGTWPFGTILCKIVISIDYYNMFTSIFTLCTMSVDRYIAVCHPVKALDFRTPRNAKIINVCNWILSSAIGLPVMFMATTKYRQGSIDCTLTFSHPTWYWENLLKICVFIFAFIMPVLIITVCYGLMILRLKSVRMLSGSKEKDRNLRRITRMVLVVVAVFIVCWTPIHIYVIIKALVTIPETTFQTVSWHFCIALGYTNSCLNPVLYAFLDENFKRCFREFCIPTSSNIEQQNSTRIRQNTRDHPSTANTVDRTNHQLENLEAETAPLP
Opioid receptors; mu & delta (Homo sapiens), sequence (P41143 whole entry, looked up): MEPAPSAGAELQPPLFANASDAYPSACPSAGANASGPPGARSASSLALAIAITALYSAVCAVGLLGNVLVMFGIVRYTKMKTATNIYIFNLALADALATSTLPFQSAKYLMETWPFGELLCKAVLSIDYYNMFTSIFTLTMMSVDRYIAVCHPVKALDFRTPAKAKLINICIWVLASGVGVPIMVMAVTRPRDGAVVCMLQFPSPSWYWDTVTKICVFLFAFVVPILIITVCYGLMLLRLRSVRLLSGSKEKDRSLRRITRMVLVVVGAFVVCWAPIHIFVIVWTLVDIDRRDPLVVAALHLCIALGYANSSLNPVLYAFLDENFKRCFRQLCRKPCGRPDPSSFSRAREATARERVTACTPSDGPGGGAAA
T1 sequence (P35372 whole entry, looked up): as the sequence (P35372 whole entry, looked up) above
T1 sequence (P41145 whole entry, looked up): as the sequence (P41145 whole entry) above
Mu-type opioid receptor (Homo sapiens), sequence (P35372 whole entry): as the sequence (P35372 whole entry, looked up) above
T2 sequence (P41143 whole entry, looked up): as the sequence (P41143 whole entry, looked up) above
T2 sequence (P41145 whole entry, looked up): as the sequence (P41145 whole entry) above
Delta-type opioid receptor (Homo sapiens), sequence (P41143 whole entry): as the sequence (P41143 whole entry, looked up) above

Compound	Activity [1]	Time (Mus musculus [2])	MPE (Mus musculus [3])	Activity [4]	MPE (Mus musculus [5])	Activity [6]	Activity (Mus musculus [7])	Ratio ED50 (Mus musculus [8])	Activity (Mus musculus [9])	Activity [10]	Activity [11]	Time (Mus musculus [12])	Activity [13]	ED50 (Mus musculus [3])	ED50 (Mus musculus [5])	further results
O=C(N[C@@H]1CC[C@@]2(O)[C@H]3Cc4ccc(O)c5c4[C@@]2(CCN3CC2CC2)[C@H]1O5)c1ccc2[nH]ccc2c1	Active	20 min	<60%	Active	<60%											
Cn1c(C(=O)N[C@@H]2CC[C@@]3(O)[C@H]4Cc5ccc(O)c6c5[C@@]3(CCN4CC3CC3)[C@H]2O6)cc2ccccc21	Active	10 min		Active		Active	Active	24	Active	Active	Active	10 min	Active	23.06 pmol	550.4 pmol	
O=C(N[C@@H]1CC[C@@]2(O)[C@H]3Cc4ccc(O)c5c4[C@@]2(CCN3CC2CC2)[C@H]1O5)c1cc2cc(Cl)ccc2[nH]1	Active	20 min	<60%	Active	<60%											
CN1CC[C@]23c4c5ccc(O)c4O[C@H]2[C@@H](O)C=C[C@H]3[C@H]1C5 [MORPHINE]																ED50 (Mus musculus [14]): 7.8 mg/kg; ED50 (Mus musculus [15]): 2.51 mg/kg
O=C(N[C@@H]1CC[C@@]2(O)[C@H]3Cc4ccc(O)c5c4[C@@]2(CCN3CC2CC2)[C@H]1O5)c1cc2ccccc2s1	Active	20 min	<60%	Active	<60%	Active				Active	Active		Active			
O=C(N[C@@H]1CC[C@@]2(O)[C@H]3Cc4ccc(O)c5c4[C@@]2(CCN3CC2CC2)[C@H]1O5)c1cc2ccccc2[nH]1	Active	10 min		Active		Active	Active	59	Active	Active	Active	10 min	Active	21.27 pmol	1252.2 pmol	ED50 (Mus musculus [14]): 0.97 mg/kg; Activity [16]: inactive; Activity [17]: Active; Activity [18]: inactive; ED50 (Mus musculus [19]): 29.47 pmol; Activity [20]: Active; Activity (Mus musculus [21]): Active; Ratio ED50 (Mus musculus [22]): 9; Activity (Mus musculus [23]): inactive; Activity [24]: Active; Activity (Mus musculus [25]): Active; Activity (Mus musculus [26]): Non-toxic; Activity (Mus musculus [27]): Active; ED50 (Mus musculus [15]): 9.08 mg/kg; Activity (Mus musculus [28]): Non-toxic; Ratio (Mus musculus [29]): 15; Activity (Mus musculus [30]): Non-toxic; Activity (Mus musculus [31]): Dose-dependent effect
O=C(N[C@@H]1CC[C@@]2(O)[C@H]3Cc4ccc(O)c5c4[C@@]2(CCN3CC2CC2)[C@H]1O5)c1cc2ccccc2o1	Active	10 min		Active		Active	Active	3	Active	Active	Active	10 min	Active	191.9 pmol	580.8 pmol	
O=C(N[C@@H]1CC[C@@]2(O)[C@H]3Cc4ccc(O)c5c4[C@@]2(CCN3CC2CC2)[C@H]1O5)c1c[nH]c2ccccc12	Active	20 min		Active	<60%		Active							29.39 pmol		
COC(=O)[C@@H]1C[C@H](OC(C)=O)C(=O)[C@H]2[C@@]1(C)CC[C@H]1C(=O)O[C@H](c3ccoc3)C[C@]21C [SALVINORIN A]																Activity (Mus musculus [32]): Toxic
O=C(N[C@@H]1CC[C@@]2(O)[C@H]3Cc4ccc(O)c5c4[C@@]2(CCN3CC2CC2)[C@H]1O5)c1cc2cc(F)ccc2[nH]1		10 min		inactive	<60%		inactive				Active			295 pmol		
